Screening data from PubChem BioAssay.
Rows were chosen to be rich in hits. Some 4.9% of all compounds tested hit in one or more screens of this group.
STAT3 activator: STAT3 signaling activation; hit rate 0.91% among 190,000; U3A cells, IL-6 STAT3-luciferase reporter, luminescence; 100% = signal with IL-6 EC80 alone; AID 871; activation (% of control), % at 5.6 µM;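 active = activation above the screen-wide mean of compound activation plus 3 SD, cut at about 130% in these data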;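 note: 0% = background luminescence of wells with medium and substrate only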
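Test system: Human STAT1-deficient U3A cells with stable STAT3-luciferase reporter | Also added: Interleukin-6, 33 ng/mL | Timing: Compound pre-incubation 1 h before IL-6, then 6 h stimulation at 37 °C | Technique: Luciferase reporter luminescence | Read-out: Percent of IL-6-only median luminescence | Benchmarks: IL-6-only wells as 100% reference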
APP 5'UTR act: APP 5'UTR luciferase reporter activation; hit rate 1% among 190,000; AID 1276; activation, % at 2 µM; SH-SY5Y APP 5'UTR luciferase reporter, luminescence; zero percent = DMSO vehicle wells;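 active = activation above a set limit, based on mean plus 3 SD of controls, cut at about 140% in these data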
NF-kB neuron act: NF-kB expression increase, human neuronal cells | NF-kB reporter expression; active compounds read high | fold change at 12.5 µM | hit rate 1.6% among 190,000 | AID 1239; in the data active = fold change above about 3.3
STAT1 activator: activators of IFN-gamma induced STAT1 signaling; NIH 3T3 STAT1-luciferase reporter, luminescence; 100% = IFN-gamma alone, no compound; activation (% of control), % at 5.5 µM; hit rate 2.6% among 200,000; AID 932;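 active = activation above the screen-wide mean activation plus 3 SD, cut at about 130% in these data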;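 note: raw ratio to IFN-gamma control signal so 100% means no change and 0% no light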
STAT1 inh: reduces IFN-gamma driven STAT1 reporter signal; inhibition, % at 5.5 µM; hit rate 0.35% among 200,000; AID 920; NIH 3T3 STAT1-luciferase reporter, luminescence;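 active = inhibition above a set limit, the mean inhibition across all tested compounds plus 3 SD, cut at about 34% in these data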;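 note: 0% = IFN-gamma with DMSO and 100% = IFN-gamma with 300 µM nifuroxazide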
STAT3 inh: reduces IL-6 driven STAT3 reporter signal; U3A cells, IL-6 STAT3-luciferase reporter, luminescence; host cell line lacks STAT1; inhibition, % at 5.5 µM; hit rate 0.89% among 190,000; AID 862;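 active = inhibition above the mean inhibition across all screened compounds plus 3 SD, cut at about 44% in these data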;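 note: 0% = DMSO only wells and 100% = 100 µM nifuroxazide control wells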
The depositor's hits bear a star; nt = not tested or not shown.

SMILES | STAT3 activator | APP 5'UTR act | NF-kB neuron act | STAT1 activator | STAT1 inh | STAT3 inh
Cc1nc(NC(=O)c2oc3ccccc3c2C)sc1C(=O)N(C)C | 86 | 43 | 2.1 | 139* | -43 | 21
C/C(=N\NC(=O)c1ccccc1)c1ccccc1F | 105 | 95 | 1 | 132* | -37 | 1
CCCCOc1ccc(-c2ncc(C(=O)O)c(C)n2)cc1 | 99 | 165* | 4.3* | 136* | -39 | 6
CCc1ccc(NC(=O)CC2C(=O)N(c3ccc(C)cc3)C(=O)N2CCc2ccncc2)cc1 (configuration not stated) | 107 | -8 | 0.92 | 97 | 4 | -8
C=CCc1cc(C=O)cc(OCC)c1O | 100 | -3 | 0.95 | 107 | -9 | 5
Cc1nc(CSc2ccc(Cl)cc2)cc(NCc2ccccc2)n1 | 103 | 4 | 1.2 | 98 | 2 | 4
Cc1nnc(SCC(=O)Nc2nsc(-c3ccc(C(C)(C)C)cc3)n2)s1 | 108 | 147* | 8.6* | 141* | -46 | 0
CCNC(=O)C(=O)NCC1OCCCN1S(=O)(=O)c1cccs1 (configuration not stated) | 108 | -6 | 1.1 | 104 | -4 | -6
Cc1cc(C)c2nc(SCC(=O)N3CC(=O)Nc4ccccc43)c(C#N)cc2c1 | 93 | -96 | 3.5* | 104 | -5 | 10
CSCCC(NC(=O)COc1ccccc1)C(=O)O (configuration not stated) | 106 | 15 | 1 | 99 | -1 | -5
CCCc1cc(C(=O)Nc2nccs2)cs1 | 80 | 152* | 6.7* | 130* | -32 | 27
CC(=O)Nc1ccc(C(=O)OCc2ccccc2Cl)cc1 | 90 | -5 | 1.6 | 119 | -21 | 8
COc1ccc(C2CC(c3ccc4ccccc4c3)=NN2C(=O)CN2CCC(C(N)=O)CC2)cc1 (configuration not stated) | 109 | 41 | 1 | 121 | -24 | -3
COc1ccc2oc(C(=O)NCCC(C)C)c(C)c2c1 | 93 | 139* | 1 | 135* | -41 | 11
COc1ccc(-n2ncc(N(C)n3cccc3)c(Cl)c2=O)cc1 | 101 | 133 | 3.7* | 134* | -37 | 5
Cc1ccc2nc3sc(C(=O)NCc4ccco4)c(N)c3cc2c1 | 70 | 179* | 3.7* | 139* | -40 | 40
O=C(Nc1ccc2nc(C3CC3)n(Cc3ccc(F)cc3)c(=O)c2c1)c1ccco1 | 81 | 23 | 0.5 | 113 | -14 | 28
CC(C)(C)c1ccc(/C=C(\C#N)C(=O)NCCN2CCOCC2)cc1 | 96 | 29 | 1.1 | 96 | 3 | 10
O=C(Cc1ccc(Cl)cc1)Nc1ncc([N+](=O)[O-])s1 | 101 | 39 | 1.8 | 98 | 2 | 4
CCCCCCSc1nsc(NC(C)=O)n1 | 99 | 26 | 2.6 | 130* | -32 | 4
COc1ccc(-c2cc(OC)c3ccccc3n2)cc1 | 105 | 11 | 1.1 | 95 | 6 | -1
O=c1cc(-c2ccc3c(c2)OCCO3)oc2ccc(Cl)cc12 | 94 | 214* | 7.2* | 142* | -46 | 10
O=C(Nc1ccccn1)C1COc2ccccc2O1 (configuration not stated) | 103 | 35 | nt | 101 | 0 | -2
COc1cccc(NC(=O)Nc2ccc(C)c(Cl)c2)c1 | 93 | 55 | 2 | 133* | -37 | 13
CN(c1cccc(NC(=O)c2ccc(C(C)(C)C)cc2)c1)S(C)(=O)=O | 94 | 91 | 2 | 138* | -44 | 11
SMILES | STAT3 activator | APP 5'UTR act | NF-kB neuron act | STAT1 activator | STAT1 inh | STAT3 inh
N#Cc1ccccc1NC(=O)C1SC(=Nc2ccccc2)C(C(=O)Nc2ccc(Cl)cc2)=C1N (configuration not stated) | 58 | -7 | 1.4 | 48 | 55* | 54*
CCOC(=O)c1cc(C(=O)Nc2ccccc2F)nn1C | 102 | 11 | 5.9* | 133* | -36 | 5
CC1CCCCN1C(=O)/C(=C\c1ccccc1)c1ccccc1 (configuration not stated) | 101 | 5 | 0.85 | 109 | -10 | 4
O=C(NC1CCCCCCC1)c1ccc2c(c1)OCO2 | 86 | 153* | 6.9* | 125 | -27 | 21
N/C(=N\OC(=O)Cc1ccc(-c2ccccc2)cc1)c1ccccn1 | 100 | 7 | 0.57 | 101 | -1 | 3
O=C(N/N=C/c1ccccc1)NC1CCCCC1 | 101 | 22 | 1.5 | 114 | -16 | 1
Cc1cccc(-n2ncc3c(N4CC(C)CC(C)C4)ncnc32)c1 (configuration not stated) | 91 | nt | 2.3 | 133* | -37 | 20
O=c1c2ccccc2nc2sc3ccccc3n12 | 123 | 1 | 3.2 | 141* | -45 | -23
COc1cc(SC)ccc1C(=O)OC(C)C(=O)NC1CCCC1 (configuration not stated) | 102 | 1 | 1 | 89 | 10 | 0
CC1(C)CC(=O)C(C=Nc2ccc3c(c2)OCO3)=C(O)C1 | 114 | 20 | 1.6 | 132* | -35 | -11
COc1ccccc1-c1nc(NC(C)=O)n[nH]1 | 159* | 0 | 1.1 | 89 | 12 | -65
COc1cc2c(cc1NC(=O)C(C)Sc1nc3ccccc3n1C)oc1ccccc12 (configuration not stated) | 119 | 6 | 0.87 | 97 | 4 | -22
Cc1ccn2cc(-c3ccc(NC(=O)c4ccco4)cc3)nc2c1 | 86 | 139* | 3.1 | 135* | -40 | 16
CC(CNC(=S)Nc1cc(F)cc(F)c1)CSc1ccc(Cl)cc1 (configuration not stated) | 95 | 29 | 1 | 95 | 3 | 13
Cn1ncc2c(Nc3ccc4ccccc4c3)ncnc21 | 103 | 81 | 2.5 | 145* | -50 | 2
CCSc1nc2c([nH]c3ccccc32)c(=O)n1C | 111 | -1 | 1 | 102 | -2 | -8
CN(C(=O)C1CCOC1)c1nnc(-c2ccncc2)s1 (configuration not stated) | 103 | 2 | 1 | 100 | -1 | 0
CCc1ccc(S(=O)(=O)ON2C(=O)c3ccccc3C2=O)cc1 | 104 | -24 | 1.1 | 100 | -1 | 0
CC(=O)N1CCc2cc(NC(=O)c3ccc(C)cc3)ccc21 | 78 | 2 | 3.6* | 131* | -30 | 29
C/C(=N\Nc1ccc([N+](=O)[O-])cc1)c1ccc2c(c1)OCO2 | 93 | 44 | 2.4 | 136* | -42 | 14
O=C(Nc1cccc(C(=O)O)c1)Nc1ccccc1Cl | 29 | 65 | 1.7 | 26 | 79* | 89*
O=C(NCCc1ccccc1)c1nc2c(nnn2Cc2ccccc2Cl)c(=O)[nH]1 | 133* | 14 | 1.1 | 106 | -7 | -38
Cc1cccc(NC(=O)c2ccc(N3CCCCC3)c([N+](=O)[O-])c2)n1 | 96 | 159* | 5.2* | 144* | -50 | 10
